The target of data set [1] is T1, Orexin/Hypocretin receptor type 1 (Homo sapiens, UniProt O43613).
T1 sequence (O43613 whole entry): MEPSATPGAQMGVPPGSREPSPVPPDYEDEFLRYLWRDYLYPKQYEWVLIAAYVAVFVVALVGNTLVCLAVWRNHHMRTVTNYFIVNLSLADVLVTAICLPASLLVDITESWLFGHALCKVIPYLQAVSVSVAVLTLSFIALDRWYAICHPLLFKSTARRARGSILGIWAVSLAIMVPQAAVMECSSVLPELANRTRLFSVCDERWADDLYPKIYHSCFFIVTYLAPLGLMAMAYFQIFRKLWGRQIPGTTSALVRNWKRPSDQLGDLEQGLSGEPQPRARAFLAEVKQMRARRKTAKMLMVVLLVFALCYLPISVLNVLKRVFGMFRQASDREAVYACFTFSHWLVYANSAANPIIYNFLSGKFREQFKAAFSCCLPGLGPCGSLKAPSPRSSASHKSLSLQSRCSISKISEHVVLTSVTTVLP
The data set is described as follows: Antagonist activity at human OX1 receptor expressed in CHO cells assessed as inhibition of orexin A-induced Ca2+ accumulation after 1 hr by Fluo-4-AM staining-based FLIPR assay. Type of data set: functional, cell-based. As to conditions: for pIC50: cho. Summed up:
(§1)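 Recombinant CHO or HEK cells expressing human OX1R or OX2R, serum-deprived overnight in HEPES buffer pH 7.4 with 1% BSA. Cells were loaded with 2 μM Fluo4-AM plus 0.1 mM probenecid for 1 h. Compound (up to eight concentrations, usually 10⁻⁹–10⁻⁵ M) was added first, then submaximal orexin A 1 h later. Curves run in triplicate; pKi from IC50 by Cheng–Prusoff.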

The target of another data set is T2, Orexin receptor type 2 (Homo sapiens, UniProt O43614).
T2 sequence (O43614 whole entry): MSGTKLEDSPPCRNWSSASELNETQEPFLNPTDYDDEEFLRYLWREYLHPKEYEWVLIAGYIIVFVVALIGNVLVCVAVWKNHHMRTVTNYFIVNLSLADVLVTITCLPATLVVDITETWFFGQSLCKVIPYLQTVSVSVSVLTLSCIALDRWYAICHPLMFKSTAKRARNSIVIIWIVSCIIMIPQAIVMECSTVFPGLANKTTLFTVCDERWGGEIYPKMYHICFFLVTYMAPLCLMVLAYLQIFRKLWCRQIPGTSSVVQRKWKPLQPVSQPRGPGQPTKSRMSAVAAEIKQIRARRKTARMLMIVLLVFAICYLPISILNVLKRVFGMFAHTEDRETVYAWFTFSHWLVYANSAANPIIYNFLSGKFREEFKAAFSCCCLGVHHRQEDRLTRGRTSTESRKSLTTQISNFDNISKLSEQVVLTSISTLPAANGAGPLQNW
The data set is described as follows: Antagonist activity at human OX2 receptor expressed in HEK cells assessed as inhibition of orexin A-induced Ca2+ accumulation after 1 hr by Fluo-4-AM staining-based FLIPR assay. Format: functional, cell-based, HEK293. In short, it runs like this:
as §1

Data set [2] in a line: Oral bioavailability in C57BL/6 mouse blood at 3 mg/kg. Format: ADME, organism-based. Summed up: (§2)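 Cassette PK in male C57BL/6 mice (20–30 g), up to five test compounds plus one reference. Iv 1 mg/kg in NMP/blank plasma 10/90 v/v, 5 mL/kg, saphenous vein. Oral 3 mg/kg suspended in 0.5% w/v carboxymethylcellulose in water/Tween 80 (99.5/0.5), 10 mL/kg gavage. Blood sampled 5 min (iv) or 15 min (po) to 24 h, n = 3 per time point, measured by LC/MS/MS.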

Data set [3] is described as follows: Ratio of drug level in brain to blood in C57BL/6 mouse at 3 mg/kg, po after 15 mins. Type of data set: ADME, organism-based. Further details: dose 3 mg/kg, route oral. Summed up:
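Male C57BL/6 mice (20–30 g), cassette dosing of up to five compounds plus a reference. Blood and brain collected 15 min post-dose, n = 3. Brain homogenised in 2 mM KH2PO4 and extracted with acetonitrile. LC/MS/MS quantitation; mean brain/blood ratio.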

Data set [4] in a line: Cmax in C57BL/6 mouse blood at 3 mg/kg, po. Type of data set: ADME, organism-based. Further details: dose 3 mg/kg, route oral. Summed up: as §2
Data set [5] can be described thus: Volume of distribution at steady state in C57BL/6 mouse at 1 mg/kg, iv. Type of data set: ADME, organism-based. Further details: dose 1 mg/kg, route intravenous. As to conditions: in vivo, read-out: Vdss. In short, it runs like this:
as §2

Data set [6] can be described thus: AUC (infinity) in C57BL/6 mouse blood at 3 mg/kg, po. Type of data set: ADME, organism-based. The arrangement: time infinity, dose 3 mg/kg, route oral. In short, it runs like this:
as §2

A short description of data set [7]: Total blood clearance in C57BL/6 mouse at 1 mg/kg, iv. Format: ADME, organism-based. The arrangement: dose 1 mg/kg, route intravenous. In short, it runs like this: as §2

We go through 22 molecules from ChEMBL document CHEMBL2434958, “Identification of a novel series of orexin receptor antagonists with a distinct effect on sleep architecture for the treatment of insomnia” (J Med Chem, 2013).

In general, Ki refers to the equilibrium dissociation constant of an inhibitor or competing ligand from its target. Broadly, the pIC50 is the negative decadic logarithm of the IC50, by convention in mol/L. The term bioavailability denotes the share of a dose that reaches the circulation, judged against a reference dose that is usually intravenous. Low readings indicate little systemic uptake, high ones much systemic uptake. In general, Kp refers to tissue or fluid exposure divided by exposure in the circulation. As usually defined, the Cmax is the peak of the concentration-time curve. One may read the AUC(0-inf) as total exposure, with the tail of the curve extrapolated. A high value points to high exposure. One may read the clearance as the volume of plasma or blood freed of the substance per unit of time. Lower therefore signals inefficient removal.

For the molecule `Cc1cc(C)nc(N2CCC3(CCCC(=O)N3Cc3cccc4[nH]ccc34)CC2)n1`, the Ki in data set [1] is 372 nM; at Orexin receptor type 2, 0.851 nM.
The like results for `Cc1cc(C)nc(N2CCC3(CCCN(Cc4n[nH]cc4-c4ccccc4)C3=O)CC2)n1` were, in that order, 776 nM and 3.89 nM.
Regarding `Cc1ccc(C)c(CN2C(=O)CCCC23CCN(c2cnc4ccccc4n2)CC3)c1`, the Ki in data set [1] was 58.9 nM; at Orexin receptor type 2, 12.9 nM.
The matching figures for `Cc1cc(C)nc(N2CCC3(CCCN(Cc4nn(C)nc4-c4ccccc4)C3=O)CC2)n1`: 759 nM and 4.57 nM.
The like results for `O=C1CCCC2(CCN(c3cnc4ccccc4n3)CC2)N1Cc1c[nH]c2ccccc12` were, in that order, 275 nM and 69.2 nM.
The like results for `COc1ccc2[nH]cc(CN3CCCC4(CCN(c5nc(C)cc(C)n5)CC4)C3=O)c2c1` were, in that order, 20.4 nM and 0.166 nM.
Consider `O=C1N(Cc2c[nH]c3ccccc23)CCCC12CCN(c1ncccn1)CC2`, for which the pIC50 in data set [1] is given as more than 5. Moreover, the Ki at Orexin receptor type 2 is 550 nM.
As to `O=C1CCCC2(CCN(c3nc4ccccc4o3)CC2)N1Cc1cccc2[nH]ccc12`, the Ki in data set [1] was 18.6 nM; on Orexin receptor type 2, 3.16 nM.
The matching figures for `O=C(Cc1ccccc1)N1CCCC12CCN(c1cnc3ccccc3n1)CC2`: 955 nM and 186 nM.
In the case of `Cc1cc(C)nc(N2CCC3(CCCN(Cc4c[nH]c5ccccc45)C3=O)CC2)n1`, the Ki in data set [1] is 661 nM; on Orexin receptor type 2, 6.92 nM.
With `O=C1CCCC2(CCN(c3cnc4ccccc4n3)CC2)N1Cc1cccc2[nH]ccc12`, the Ki in data set [1] was 9.12 nM; at Orexin receptor type 2 it was 0.457 nM. Moreover, the bioavailability in data set [2] was 5%. Also, the Kp at 0.25 h in data set [3] was 0.2. The molecule further gave a Cmax in data set [4] of 18 nM. Further, in data set [5], the Vd stood at 3.1 L/kg. This molecule also gave an AUC(0-inf) in data set [6] of 0.031 µM·h. In data set [7], this molecule gave a clearance of 188 mL/min/kg.
For the molecule `O=C1CCCC2(CCN(c3cnc4ccccc4n3)CC2)N1Cc1ccccc1`, the inhibition constant Ki in data set [1] was 1480 nM; on Orexin receptor type 2, 589 nM.
On to `Cc1cc(C)nc(N2CCC3(CCCN(Cc4[nH]nnc4-c4ccccc4)C3=O)CC2)n1`, for which the Ki is 708 nM in data set [1] and 1.17 nM on Orexin receptor type 2.
The matching figures for `Cc1cc(C)nc(N2CCC3(CCCN(Cc4nn(C)cc4-c4ccccc4)C3=O)CC2)n1`: 813 nM and 17.4 nM.
With `Cc1cc(C)nc(N2CCC3(CCCN(Cc4n[nH]c5ccccc45)C3=O)CC2)n1`, the Ki is 490 nM in data set [1] and 6.92 nM on Orexin receptor type 2.
On to `O=C1N(Cc2ccccc2)CCCC12CCN(c1cnc3ccccc3n1)CC2`, for which the Ki was 1550 nM in data set [1] and 182 nM on Orexin receptor type 2.
The matching figures for `Cc1cc(C)nc(N2CCC3(CCCN(Cc4cn(C)c5ccccc45)C3=O)CC2)n1`: 1450 nM and 20.9 nM.
Take `O=C1N(Cc2c[nH]c3ccccc23)CCCC12CCN(c1cnc3ccccc3n1)CC2`: the Ki is 288 nM in data set [1] and 61.7 nM on Orexin receptor type 2.
The like results for `Cc1ccnc(N2CCC3(CCCN(Cc4c[nH]c5ccccc45)C3=O)CC2)n1` were, in that order, 1410 nM and 26.9 nM.
The like results for `Cc1cc(C)nc(N2CCC3(CCCN(Cc4c[nH]c5ncccc45)C3=O)CC2)n1` were, in that order, 1320 nM and 16.2 nM.
In the case of `O=C1N(Cc2cccc3[nH]ccc23)CCCC12CCN(c1cnc3ccccc3n1)CC2`, the Ki was 550 nM in data set [1] and 77.6 nM at Orexin receptor type 2.
For the molecule `O=C1N(Cc2c[nH]c3ccccc23)CCCC12CCN(c1cnccn1)CC2`, in data set [1], the pIC50 was more than 5. In addition, at Orexin receptor type 2, the Ki is 309 nM.
